Experimental data taken from ChEMBL document CHEMBL4033643, “Synthesis and in vitro antitumour activity of crassalactone D, its stereoisomers and novel cinnamic ester derivatives” (Eur J Med Chem, 2017).
The source made the active and inactive calls. The rule behind the calls is not given here.

Columns and labels:
K562 [1] = assay: Induction of apoptosis in human K562 cells assessed as specific apoptosis by Annexin V-FITC/propidium iodide staining based flow cytometry; type: functional; parameters: concentration or dose not given beside the values
K562 [2] = assay: Induction of apoptosis in human K562 cells assessed as total viable cells by Annexin V-FITC/propidium iodide staining based flow cytometry (reference value: 92.45%); type: functional
K562 [3] = assay: Cell cycle arrest in human K562 cells assessed as accumulation at S phase at IC50 after 72 hrs by propidium iodide staining based flow cytometry (reference value: 41.03%); type: functional
K562 [4] = assay: Cytotoxicity against human K562 cells assessed as reduction in cell viability after 72 hrs by MTT assay; type: functional, cell-based; conditions: K562, 72 h
K562 [5] = assay: Induction of apoptosis in human K562 cells assessed as total late apoptotic cells by Annexin V-FITC/propidium iodide staining based flow cytometry (reference value: 0.77%); type: functional
K562 [6] = assay: Induction of apoptosis in human K562 cells assessed as gated viable cells by Annexin V-FITC/propidium iodide staining based flow cytometry (reference value: 95.78%); type: functional
A549 = assay: Cytotoxicity against human A549 cells assessed as reduction in cell viability after 72 hrs by MTT assay; type: functional, cell-based; conditions: A549, 72 h
HeLa = assay: Cytotoxicity against human HeLa cells assessed as reduction in cell viability after 72 hrs by MTT assay; type: functional, cell-based
K562 [7] = assay: Cell cycle arrest in human K562 cells assessed as accumulation at G0/G1 phase at IC50 after 72 hrs by propidium iodide staining based flow cytometry (reference value: 38.48%); type: functional
K562 [8] = assay: Induction of apoptosis in human K562 cells assessed as increase in cleaved PARP expression level by Western blot analysis; type: functional, cell-based
Summary of the method: (§1)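 Western blot of treated K562 cells for Bcl-2, Bax, activated caspase 3 and cleaved PARP (85 kDa fragment). Blots developed by ECL, with band expression quantified by densitometry against an untreated control sample.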

K562 [9] = assay: Cell cycle arrest in human K562 cells assessed as total cell levels at M4 phase at IC50 after 72 hrs by propidium iodide staining based flow cytometry (reference value: 0.50%); type: functional
HL-60 = assay: Cytotoxicity against human HL60 cells assessed as reduction in cell viability after 72 hrs by MTT assay; type: functional, cell-based; conditions: HL-60, 72 h
K562 [10] = assay: Induction of apoptosis in human K562 cells assessed as total early apoptotic cells by Annexin V-FITC/propidium iodide staining based flow cytometry (reference value: 3.07%); type: functional
K562 [11] = assay: Cell cycle arrest in human K562 cells assessed as accumulation at sub G1 phase at IC50 after 72 hrs by propidium iodide staining based flow cytometry (reference value: 1.48%); type: functional
K562 [12] = assay: Induction of apoptosis in human K562 cells assessed as gated early apoptotic cells by Annexin V-FITC/propidium iodide staining based flow cytometry (reference value: 3.18%); type: functional
K562 [13] = assay: Induction of apoptosis in human K562 cells assessed as total necrotic cells by Annexin V-FITC/propidium iodide staining based flow cytometry (reference value: 0.23%); type: functional
K562 [14] = assay: Induction of apoptosis in human K562 cells assessed as increase in caspase 3 expression level by Western blot analysis; type: functional, cell-based; summary of the method: as §1
K562 [15] = assay: Induction of apoptosis in human K562 cells assessed as gated late apoptotic cells by Annexin V-FITC/propidium iodide staining based flow cytometry (reference value: 0.88%); type: functional
MCF7 = assay: Cytotoxicity against human MCF7 cells assessed as reduction in cell viability after 72 hrs by MTT assay; type: functional, cell-based; conditions: MCF7, 72 h
MRC5 = assay: Cytotoxicity against human MRC5 cells assessed as reduction in cell viability after 72 hrs by MTT assay; type: cell-based; conditions: MRC5, 72 h
K562 [16] = assay: Induction of apoptosis in human K562 cells assessed as specific necrosis by Annexin V-FITC/propidium iodide staining based flow cytometry; type: functional; parameters: concentration or dose not given beside the values
K562 [17] = assay: Cell cycle arrest in human K562 cells assessed as accumulation at G2/M phase at IC50 after 72 hrs by propidium iodide staining based flow cytometry (reference value: 19.01%); type: functional
Jurkat = assay: Cytotoxicity against human Jurkat cells assessed as reduction in cell viability after 72 hrs by MTT assay; type: functional, cell-based
K562 [18] = assay: Cell cycle arrest in human K562 cells assessed as total cell levels at G0/G1 phase at IC50 after 72 hrs by propidium iodide staining based flow cytometry (reference value: 39.97%); type: functional
MDA-MB-231 = assay: Cytotoxicity against human MDA-MB-231 cells assessed as reduction in cell viability after 72 hrs by MTT assay; type: functional, cell-based; conditions: MDA-MB-231, 72 h
K562 [19] = assay: Cell cycle arrest in human K562 cells assessed as total cell levels at S phase at IC50 after 72 hrs by propidium iodide staining based flow cytometry (reference value: 36.49%); type: functional
K562 [20] = assay: Induction of apoptosis in human K562 cells assessed as gated necrotic cells by Annexin V-FITC/propidium iodide staining based flow cytometry (reference value: 0.24%); type: functional
K562 [21] = assay: Cell cycle arrest in human K562 cells assessed as total cell levels at G2/M phase at IC50 after 72 hrs by propidium iodide staining based flow cytometry (reference value: 14.31%); type: functional
K562 [22] = assay: Induction of apoptosis in human K562 cells assessed as increase in Bax expression level by Western blot analysis; type: functional, cell-based; summary of the method: as §1
Raji = assay: Cytotoxicity against human Raji cells assessed as reduction in cell viability after 72 hrs by MTT assay; type: functional, cell-based
K562 [23] = assay: Induction of apoptosis in human K562 cells assessed as decrease in Bcl-2 expression level by Western blot analysis; type: functional, cell-based; summary of the method: as §1

| SMILES | Activity (K562 [1]) | Activity (K562 [2]) | Activity (K562 [3]) | IC50 (K562 [4]) | Activity (K562 [5]) | Activity (K562 [6]) | IC50 (A549) | IC50 (HeLa) | Activity (K562 [7]) | Activity (K562 [8]) | Activity (K562 [9]) | IC50 (HL-60) | Activity (K562 [10]) | Activity (K562 [11]) | Activity (K562 [12]) | Activity (K562 [13]) | Activity (K562 [14]) | Activity (K562 [15]) | IC50 (MCF7) | IC50 (MRC5) | other results |
| --- | --- | --- | --- | --- | --- | --- | --- | --- | --- | --- | --- | --- | --- | --- | --- | --- | --- | --- | --- | --- | --- |
| O=C1C=C[C@@]2(C[C@H](OC(=O)/C=C/c3ccccc3)[C@H](c3ccccc3)O2)O1 | 6.76% | 24.8% | 42.16% | 4.65 µM | 8.34% | 31.14% | 0.25 µM | 58.5 µM | 27.11% | Active | 8.27% | 9.65 µM | 39.85% | 12.49% | 50.03% | 6.66% | Active | 10.47% | 11.4 µM | > 100 µM | Activity (K562 [16]): 28.29%; Activity (K562 [17]): 18.24%; IC50 (Jurkat): 1.02 µM; Activity (K562 [18]): 18.23%; IC50 (MDA-MB-231): 3.64 µM; Activity (K562 [19]): 27.97%; Activity (K562 [20]): 8.36%; Activity (K562 [21]): 12.13%; Activity (K562 [22]): inactive; IC50 (Raji): 2.28 µM; Activity (K562 [23]): Active |
| O=C1C=C[C@]2(C[C@H](OC(=O)/C=C/c3ccccc3)[C@H](c3ccccc3)O2)O1 | 81.79% | 12.29% | 38.09% | 4.62 µM | 12.17% | 15.4% | 1.02 µM | 14.5 µM | 21.01% | inactive | 4.73% | 3.41 µM | 53.67% | 5.69% | 67.26% | 1.67% | inactive | 15.25% | 5.34 µM | > 100 µM | Activity (K562 [16]): 1.97%; Activity (K562 [17]): 35.21%; IC50 (Jurkat): 5.63 µM; Activity (K562 [18]): 17.87%; IC50 (MDA-MB-231): 5.23 µM; Activity (K562 [19]): 31.69%; Activity (K562 [20]): 2.09%; Activity (K562 [21]): 29.57%; Activity (K562 [22]): Active; IC50 (Raji): 9.68 µM; Activity (K562 [23]): Active |
| O=C1C=C[C@]2(C[C@H](OC(=O)/C=C/c3ccc([N+](=O)[O-])cc3)[C@@H](c3ccccc3)O2)O1 | 0.75% | 92.65% | 28.04% | 5.64 µM | 0.85% | 94.55% | 45.4 µM | 2.22 µM | 48.17% | inactive | 1.93% | 2.24 µM | 3.78% | 2.13% | 3.86% | 0.71% | inactive | 0.87% | 8.58 µM | > 100 µM | Activity (K562 [16]): 3.4%; Activity (K562 [17]): 21.66%; IC50 (Jurkat): 31.2 µM; Activity (K562 [18]): 43.62%; IC50 (MDA-MB-231): > 100 µM; Activity (K562 [19]): 25.39%; Activity (K562 [20]): 0.72%; Activity (K562 [21]): 20.35%; Activity (K562 [22]): Active; IC50 (Raji): > 100 µM; Activity (K562 [23]): inactive |
| O=C1C=C[C@@]2(C[C@H](OC(=O)/C=C/c3ccc(F)cc3)[C@H](c3ccccc3)O2)O1 | 18.71% | 70.05% | 30.34% | 5.36 µM | 0.75% | 75.24% | 1.17 µM | 8.45 µM | 37.01% | Active | 3.69% | 1.02 µM | 10% | 3.99% | 20.44% | 1.57% | Active | 1.51% | 2.31 µM | > 100 µM | Activity (K562 [16]): 1.22%; Activity (K562 [17]): 28.66%; IC50 (Jurkat): 4.63 µM; Activity (K562 [18]): 34.22%; IC50 (MDA-MB-231): 7.54 µM; Activity (K562 [19]): 28.54%; Activity (K562 [20]): 2.81%; Activity (K562 [21]): 26.5%; Activity (K562 [22]): inactive; IC50 (Raji): 5.37 µM; Activity (K562 [23]): Active |
